Sequences and labels used below:
B1: tRNA (parent)
chain: GUUCCGUUGGCGUAAUGGUAACGCGUCUCCCUCCUAAGGAGAAGACUGCGGGUUCGAGUCCCGUACGGAACG

Fewer inactive variants are shown than the library holds.

In this series the parent is B1. Description: yeast fitness relative to wild type (ratio to wild type); higher = fitter; tRNA-Arg(CCU), competitive growth, 37 C, YPD. The method, boiled down: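 Variants of the tRNA-Arg(CCU) gene, chemically synthesised with a 3% per-site mutation rate at 69 sites, were placed at the native genomic locus in Saccharomyces cerevisiae. The pooled strains were competed in YPD at 37°C for 24 hours in six parallel replicates. Gene amplicons from the start population and from each end population were read by 100-nucleotide paired-end sequencing. Darwinian fitness relative to wild type came from changes in genotype frequencies; genotypes needed ≥ 100 starting reads, and estimates < 0.5 were set to 0.5.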
As for C33G U47A C61U A69U, the yeast fitness stood at 0.573.

As for C33G G56C C62U, the yeast fitness was not above 0.5.

Turning to C33G A36C A57U, the yeast fitness is not above 0.5.

Regarding U32G G41A C60G A65G, the yeast fitness was found to be 0.548.

In the case of C33G G52C C61U U64C, the yeast fitness was not above 0.5.

Take C33G U47G C66U: the yeast fitness worked out at 0.56.

With U32C G39C C61U, the yeast fitness is not above 0.5.

Regarding C33A U35A U64C G68C, the yeast fitness was not above 0.5.

Take C33G A45C C66A: the yeast fitness worked out at 0.514.

For C33A A40U U53C C55U C62U, the yeast fitness is not above 0.5.

With U32C G63A, the yeast fitness was 0.832.

As for C33A G52A, the yeast fitness was not above 0.5.

Turning to C33A U35A G68C, the yeast fitness was not above 0.5.

C33G U47A U64G: the yeast fitness was 0.77.

Turning to U32G A40U U64G, the yeast fitness was found to be 0.543.

For C33A G39C A42G C55U A57G, the yeast fitness is 0.585.

In the case of C33G A37C A45C, the yeast fitness is not above 0.5.

C33A U53A C60G: the yeast fitness turned out to be 0.681.

Consider U32C C61U G68A, for which the yeast fitness was 0.586.

As for U32C G44A, the yeast fitness came out at 1.03.

Take C33G G52A A65C: the yeast fitness is not above 0.5.

In the case of U32C C61U, the yeast fitness worked out at 0.987.

As to U32C C61G, the yeast fitness is 0.702.

For the variant C33A G44A U64G, the yeast fitness is not above 0.5.

For the variant C33G C34U G68A, the yeast fitness stood at 0.582.

Consider C33A A36C G63C C66G, for which the yeast fitness came out at 0.53.

For the variant U32C C34G A42C, the yeast fitness was not above 0.5.

Consider U32C C34G A42U, for which the yeast fitness was not above 0.5.

Consider C33U A36G, for which the yeast fitness is 0.662.

With U32C C60G A65U, the yeast fitness is not above 0.5.

As to C33A C46U C61G, the yeast fitness is not above 0.5.

With U32C C66G A70U, the yeast fitness came out at 0.811.

For the variant U32C C62A, the yeast fitness came out at 0.727.

In the case of U32C C62U, the yeast fitness was determined as 1.02.

For the variant U32C C62G, the yeast fitness is 0.796.

With C33G G63U U64G, the yeast fitness is 0.665.

Turning to C33G G63U U64A, the yeast fitness was determined as 0.553.

For C33G G38C, the yeast fitness was 0.548.

With U32C C34A A37U C46U, the yeast fitness was not above 0.5.

C33G G52C C61U: the yeast fitness was 0.566.

As to U32C U54A A65G, the yeast fitness was not above 0.5.

As to C33G G48A U64A, the yeast fitness amounted to 0.613.

Consider U32C G41C G50A C61G, for which the yeast fitness came out at 0.565.

Consider C33U A37U C61U, for which the yeast fitness was not above 0.5.

As to U32G C33G, the yeast fitness stood at 0.59.

As to U32G C33A, the yeast fitness is 0.601.

Turning to C33A G39C C49U U54A G63C G67A, the yeast fitness is not above 0.5.

Take U32C C55U A57G: the yeast fitness stood at 0.555.

For U32C G67U, the yeast fitness came out at 0.861.

Regarding U32C G67A, the yeast fitness worked out at 0.855.

On to U32G C34U G52A, for which the yeast fitness amounted to 0.589.

On to C33G C49A, for which the yeast fitness came out at 0.628.

Take C33G A36C C46A: the yeast fitness is not above 0.5.

Regarding C33G A45C, the yeast fitness turned out to be 0.684.

Consider U32G G38A, for which the yeast fitness worked out at 0.586.

For the variant C33U A36G G39A G44A C55G U59C, the yeast fitness was not above 0.5.

With C33A A37U A57G, the yeast fitness was 0.545.

As to C33A A37U A57C, the yeast fitness is not above 0.5.

Regarding C33G C60U, the yeast fitness was not above 0.5.

Consider C33A C49G G67C, for which the yeast fitness turned out to be 0.548.

As to C33G G50A, the yeast fitness came to 0.614.

Turning to C33G A40G, the yeast fitness was 0.615.

As to C33G A40C, the yeast fitness came out at 0.697.

As to U32G A45G, the yeast fitness worked out at 0.673.

Take U32G A45C: the yeast fitness came to 0.692.

Consider C33G A69C A70U, for which the yeast fitness is 0.611.

For C33A G39A G50C G67C, the yeast fitness was found to be 0.573.

Take C33G A42U C60G: the yeast fitness was not above 0.5.

For the variant C33G A36G G51C U64A C66U A69C, the yeast fitness is not above 0.5.

For U32G A43C, the yeast fitness came to 0.694.

For C33A C55G A69C, the yeast fitness is not above 0.5.

As for C33A G51A, the yeast fitness was determined as 0.659.

Regarding C33G A40U G51C, the yeast fitness was not above 0.5.

For C33U A40C A45C, the yeast fitness worked out at 0.561.

Consider U32C C60G A69U, for which the yeast fitness is not above 0.5.

In the case of U32C C62U A69C, the yeast fitness amounted to 1.15.

As to C33U A36G C55U A69C, the yeast fitness is not above 0.5.

Take C33A C49A C60A: the yeast fitness worked out at 0.714.

For the variant C33A G52A A65U, the yeast fitness is not above 0.5.

Consider C33G G38C C46G U53C A69C, for which the yeast fitness is not above 0.5.

With C33G U47C G52C C61U, the yeast fitness is not above 0.5.

For U32G G48A, the yeast fitness stood at 0.616.

As to C33G G51A C55A, the yeast fitness was not above 0.5.

As to C33G A40G A43G G44A, the yeast fitness was not above 0.5.

C33G A36C C66U: the yeast fitness was 0.502.

Consider U32G A45C G68A, for which the yeast fitness is not above 0.5.

U32G C55G: the yeast fitness was not above 0.5.

C33G C61U G67A: the yeast fitness stood at 0.649.

Take U32G C33U A37G: the yeast fitness is not above 0.5.

Take C33G U54C: the yeast fitness worked out at 0.519.

Turning to C33G U54G, the yeast fitness was not above 0.5.

C33G U54A: the yeast fitness is not above 0.5.

For U32C C46G A57U, the yeast fitness amounted to 0.673.

Consider C33G A42C G67A, for which the yeast fitness was not above 0.5.

On to C33G U47G A57G A69U, for which the yeast fitness came out at 0.509.

With U32C G38C, the yeast fitness worked out at 0.742.

With U32G A65G, the yeast fitness came to 0.718.

On to C33G C55U G56C A69C, for which the yeast fitness is 0.831.

C33A U35G C49U: the yeast fitness was 0.904.

Consider U32G G58C A65U, for which the yeast fitness is not above 0.5.

Turning to C33U A37U G51C A65U, the yeast fitness stood at 0.584.

In the case of U32C C46U G51C C62U, the yeast fitness is not above 0.5.

C33A G50A A69U A70C: the yeast fitness is not above 0.5.

Take U32C U47C: the yeast fitness came to 0.974.

For C33U A40U C66U, the yeast fitness is not above 0.5.

Regarding C33A C55U C61A, the yeast fitness is 0.559.

Consider U32C C62U C66G, for which the yeast fitness was not above 0.5.

Regarding U32C G39A A40U G63C, the yeast fitness was not above 0.5.

On to C33G C62U A70C, for which the yeast fitness is 0.618.

Consider C33G G39C C55U, for which the yeast fitness was found to be 0.515.

As to U32G A69U, the yeast fitness turned out to be 0.711.

For the variant C33A U35C C60A, the yeast fitness is not above 0.5.

As for C33G G67A A69C, the yeast fitness was not above 0.5.

Take U32G C61A C62A: the yeast fitness came to 0.537.

Turning to U32C G39C G67C, the yeast fitness is not above 0.5.

Consider C33A G58C U64G, for which the yeast fitness turned out to be 0.564.

Take C33A G39C: the yeast fitness came to 0.677.

With C33G A36U A57U, the yeast fitness is 0.581.

As for U32G C46U, the yeast fitness was 0.562.

Turning to U32G C46A, the yeast fitness came out at 0.667.

For U32C C46G, the yeast fitness is 0.865.

On to C33A A42G U54C C62U, for which the yeast fitness came to 0.637.

U32G U35A A65U: the yeast fitness was not above 0.5.

For U32G C61U G67U, the yeast fitness is not above 0.5.

Take C33G A42G C49U G67A: the yeast fitness is not above 0.5.

Regarding C33A A36U A37G, the yeast fitness was not above 0.5.

C33A A45G C49U A70U: the yeast fitness was not above 0.5.

As for U32G A40U G52A A57U, the yeast fitness is not above 0.5.

In the case of C33G G39C A69C, the yeast fitness is not above 0.5.

C33U A42G: the yeast fitness was 0.622.

As for C33G C46A, the yeast fitness turned out to be 0.71.

In the case of C33G C34A A43G C55A, the yeast fitness was 0.635.

Turning to C33A C49U G52A, the yeast fitness was not above 0.5.

In the case of C33G A42G G44A U64C, the yeast fitness is not above 0.5.

Regarding U32G U35A, the yeast fitness was not above 0.5.

Consider U32G A45G C49U, for which the yeast fitness was not above 0.5.

Consider U32G G67A, for which the yeast fitness amounted to 0.643.

Consider U32G G67U, for which the yeast fitness stood at 0.547.

Consider U32C G50A, for which the yeast fitness was 1.02.

Consider C33G A45G A70U, for which the yeast fitness was not above 0.5.

In the case of U32C G39C C55U, the yeast fitness is not above 0.5.

Regarding U32C C55G, the yeast fitness came out at 0.629.

On to C33G A42U, for which the yeast fitness was determined as 0.73.

As to C33G A42C, the yeast fitness is 0.675.

In the case of C33G G41C C61G A65U, the yeast fitness was not above 0.5.

In the case of C33G C34G A43G C46G, the yeast fitness is not above 0.5.

For C33A G58C, the yeast fitness worked out at 0.647.

C33G C34A A43G C61U A65C: the yeast fitness was not above 0.5.

In the case of U32G A45C G56A C66U, the yeast fitness was not above 0.5.

Regarding U32G A37C A57C G63A, the yeast fitness was not above 0.5.

As to U32G A42G, the yeast fitness was determined as 0.56.

Take C33G A42U A43U A65C G68C: the yeast fitness amounted to 0.553.

For C33A A42G, the yeast fitness stood at 0.583.

Take C33U A40C A45C C60G A65C: the yeast fitness is not above 0.5.

For C33G G41C G56C G58A G63C A65U, the yeast fitness was 0.587.

As to C33A A42G A70U, the yeast fitness is not above 0.5.

As to C33A C61G, the yeast fitness stood at 0.775.

Regarding C33A G41A, the yeast fitness was 0.635.

On to U32G U47G, for which the yeast fitness was not above 0.5.

Take C33G A40U G48C C60G: the yeast fitness is not above 0.5.

As for U32C C46G C61G, the yeast fitness was 0.587.

Consider C33U A42C A65G, for which the yeast fitness was found to be 0.58.

As to U32C G67U A69C, the yeast fitness is not above 0.5.

Consider C33G G48A C66G A70C, for which the yeast fitness was found to be 0.524.

As for C33G A37G A43C U47C G58C, the yeast fitness is not above 0.5.

C33A C49U C55G: the yeast fitness is not above 0.5.

U32C C60G C66U A70U: the yeast fitness was not above 0.5.
